In publication PMC2669732 (Journal of Medicinal Chemistry, 2009):
Read-outs that look alike come from different tables or passages of the source.

How the values were obtained:
[1] = biological target: T1, EcIspF (Escherichia coli, UniProt P62617); test: SPR binding assay with immobilized EcIspF; settings: for fold weaker binding than CMP: SPR KD comparison; for ΔG: ΔG = −RT ln Kd
T1 sequence (P62617 1-159): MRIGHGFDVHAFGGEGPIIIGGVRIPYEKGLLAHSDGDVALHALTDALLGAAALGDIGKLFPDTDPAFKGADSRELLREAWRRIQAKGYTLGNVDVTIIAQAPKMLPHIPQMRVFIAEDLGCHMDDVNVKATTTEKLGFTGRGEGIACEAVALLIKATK
Procedure, shortened: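 E. coli IspF expressed in BL21(DE3), >95% pure, amine-coupled to CM5 chip (diluted to ~100 μg/mL final in 10 mM acetate pH 5.5) to 4500–5500 RU. Ligand series 0.1 μM–10 mM run at 10 °C, 30 μL/min, in 50 mM sodium phosphate pH 7, 2 mM MgCl2, 0.005% P20. Each injection in triplicate with 40 min buffer regeneration. Blank-subtracted steady-state RU fit to 1:1 Langmuir model.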

[2] = system: E. coli LpxC; settings: cited from earlier work
[3] = system: LpxC; settings: cited from earlier work
[4] = Δg = ΔG/N, N = number of non-hydrogen atoms, Table 5

Row | ΔG [1] [kcal/mol] | ligand efficiency (Δg) [1, 4] [kJ·mol^−1/non-H atom] | ligand efficiency (Δg) [1] [kJ·mol^−1/non-H atom] | Molecule | further results
1 |  |  |  | Nc1ccn([C@H]2O[C@@H](CO)[C@H]3OP(=O)(O)O[C@H]32)c(=O)n1 (mixture of isomers) [Compound 6] | fold weaker binding than CMP [1]: about 20 fold
2 | -1.81 | −0.42 |  | Nc1ccn(CC(CO)OCP(=O)(O)O)c(=O)n1.O.O (stereo in doubt) [CDV, [(2R)-1-(4-amino-2-oxo-pyrimidin-1-yl)-3-hydroxy-propan-2-yl] oxymethylphosphonic acid] | 
3 |  |  |  | O=C(O)C1COC(c2ccccc2)=N1 (stereo not shown) [4,5 dihydro-2-phenyloxazole-4-carboxylic acid] | IC50 [2]: > 400 µM
4 | -2.23 | −0.44 |  | Nc1ccn([C@@H]2O[C@H](COP(=O)(O)O)[C@@H](O)[C@@H]2O)c(=O)n1 [AraCMP] | fold weaker binding than CMP [1]: 20 fold
5 | -3.941 | −0.79 | −0.79 | Nc1ccn([C@@H]2O[C@H](COP(=O)(O)O)[C@@H](O)[C@H]2O)c(=O)n1 [CMP] | 
6 | -3.929 | −0.82 |  | Nc1ccn([C@@H]2O[C@@H]3COP(=O)(O)O[C@H]3[C@H]2O)c(=O)n1 [Compound 7] | 
7 |  | −2.04 | −2.04 | N[C@@H](Cc1c[nH]c2ccccc12)C(=O)NO [Compound 13, 2-amino-N-hydroxy-3-(1H-indol-3-yl)-propionimidic acid] | 
8 | -3.489 | −0.81 | −0.81 | Nc1nc(=O)n([C@@H]2O[C@H](CO)[C@@H](O)[C@H]2O)cc1F [FLUC] | 
9 |  |  |  | CC(=O)N[C@H]1[C@@H](OP(=O)(O)OP(=O)(O)OC[C@H]2O[C@@H](n3ccc(=O)[nH]c3=O)[C@H](O)[C@@H]2O)O[C@H](CO)[C@@H](O)[C@@H]1O [UDP-GlcNAc] | Km ([3]; substrate of LpxC): > 20000 µM
10 |  |  |  | UDP-3-acyl-GlcNAc | Km ([3]; natural substrate of LpxC): 2.1 µM
